The assay concerns the target Aspartyl aminopeptidase (Homo sapiens) (UniProt Q9ULA0). The assay can be described thus: human M18AAP aspartyl aminopeptidase inhibitors, dose response, counter-screen for PfM18AAP inhibitor project, biochemical, QFRET fluorogenic substrate, set 2 (AID 602221). Particulars: recombinant hM18AAP, H-Glu-NHMec fluorogenic cleavage; for inhibition: at 100 µM (top of the series). An outline of the steps: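 Measure: % inhibition and IC50, curve bounds fixed 0–100; Test system: recombinant human M18 aspartyl aminopeptidase; Input: hM18AAP at 5 µg/mL final; Measured by: fluorescence, ex 370/em 460 nm; Replication: triplicate; Buffer or medium: Tris pH 7.5 with CoCl2 and 2% DMSO; Times: 90 min reaction, room temperature; Reagent: H-Glu-NHMec substrate, 0.1 mM.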
In general terms: The purpose of a counterscreen is to sort out artefacts and off-target activity.

The structures appear in SMILES notation. The source made the active and inactive calls.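 Rule for the calls: active = inhibition of 30% or more at any tested concentration; inactive = the rest.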

As a reminder, the IC50 is the concentration that gives 50% inhibition. For `Oc1ccc(CCNc2ccnc3ccccc23)cc1O`, the IC50 is 7.26 µM. Consider `CN1CCN(CCc2ccc(O)c(O)c2)CC1`, for which the IC50 is 29.3 µM.

Take `COc1ccc(CCNC(c2ccccc2)c2ccccc2)cc1OC`: the inhibition entry is “inactive”. Still for that read-out and setting: then `COc1ccc(CCCN2CCN(C)CC2)cc1OC`, with “inactive”. As for `CN1CCN(c2nc(-c3ccc(O)c(O)c3)cs2)CC1`, the concentration for half-maximal inhibition (IC50) is 3.7 µM. `CN1CCN(CCCc2ccc(O)c(O)c2)CC1`: the 50% inhibitory concentration (IC50) is 6.49 µM.

As to `Oc1ccc(CCNc2c3ccccc3nc3ccccc23)cc1O`, the half-maximal inhibitory concentration (IC50) is 0.95 µM. With `Oc1ccc(-c2csc(Nc3ncccn3)n2)cc1O`, the half-maximal inhibitory concentration (IC50) is 2.25 µM. Same read-out and setting: the same measure for `CCc1ccc(NC(=O)Cc2nc(-c3ccc(O)c(O)c3)cs2)cc1`: 6.04 µM; for `Oc1ccc(-c2csc(NC3CCCC3)n2)cc1O`: 4.78 µM.

(Values after PubChem BioAssay AID602221 (Southern Research Specialized Biocontainment Screening …, 2012).)
